Measured values collected from several papers.
Each line is one published result; the experiments were not run side by side.
Target: Serine/threonine-protein kinase PAK 2 (PAK2, Homo sapiens, UniProt Q13177)

O=C(Nc1cnn(-c2csc(C(=O)NC3COC3)c2)c1)Nc1c(F)cccc1Cl — remaining activity (enzyme activity; inhibitor; 5 µM): 95.3%
Nc1ncnc2occ(-c3ccc(NC(=O)Nc4cc(C(F)(F)F)ccc4F)cc3)c12 — remaining signal (cell-free assay; inhibitor; 20 µM): 60%
CN1CC(Oc2cnc(C#N)cc2-c2ccn3nc(NC(=O)C4CC4)cc3c2)C1 — inhibition (enzyme activity; inhibitor; 1 µM): -7%
CCN(CC)c1ccc(C2=NNC(=O)CC2C)cc1[N+](=O)[O-] (centres unmarked) — remaining activity (enzyme activity; inhibitor; 10 µM): 98%
CC(C)(O)c1cncc(-c2nc3ccc(F)cc3n2C2CC2)c1 — remaining binding (cell-free assay; competition with immobilised ligand; 1 µM): 100%
CNCc1ccc(-c2cc(-c3nc(-c4ccc(S(=O)(=O)C(C)C)cc4)cnc3N)on2)cc1 — inhibition (enzyme activity; inhibitor; 0.4 µM): 7%
N#CCCc1ccc2c(c1)-c1[nH]c3ccc([N+](=O)[O-])cc3c1CC(=O)N2 — remaining signal (cell-free assay; 0.5 µM): 55.6%
Cc1ccc(C(=O)Nc2ccc(CN3CCN(C)CC3)c(C(F)(F)F)c2)cc1C#Cc1cnc2cccnn12 — remaining activity (enzyme activity; inhibitor; 23.5 nM): 70%
CC(C)(C)c1nc(-c2cccc(NS(=O)(=O)c3c(F)cccc3F)c2F)c(-c2ccnc(N)n2)s1 — remaining activity (enzyme activity; inhibitor; radiometric; 1 µM): 88%
Cn1cc(Cl)c2c(Oc3c(F)cc(Nc4cc(Cl)nc(N)n4)cc3F)ccnc21 — remaining binding (cell-free assay; competition with immobilised ligand; 0.1 µM): 100%
CCCOc1ccc(OC)c(F)c1C(=O)c1ccc(C(=O)N[C@@H]2CNC[C@H]2NC(=O)c2ccc3[nH]ncc3c2)cc1 — remaining activity (enzyme activity; inhibitor; 10 µM): 74%
COc1cc(Nc2cnc(C#N)c(O[C@H](C)CN(C)C)n2)ncc1-c1cnn(C)c1 — remaining activity (enzyme activity; inhibitor; radiometric; 1 µM): 100%
C#Cc1cccc(Nc2ncnc3cc(OCCOC)c(OCCOC)cc23)c1 — remaining signal (cell-free assay; 0.5 µM): 99.1%
COc1cc(/C=C/C(=O)CC(=O)/C=C/c2ccc(O)c(OC)c2)ccc1O — activity vs control (enzyme activity; inhibitor; 1 µM): 84%
O=C(CSc1nc2nccnc2c(=O)n1CCc1ccccc1)Nc1nccs1 — inhibition (enzyme activity; inhibitor; 10 µM): 1%
Cc1cnc(NC2CCOCC2)nc1-n1cnc(C(=O)NC(CN)c2cc(F)cc(Cl)c2)c1 (centres unmarked) — remaining activity (enzyme activity; inhibitor; radiometric; 1 µM): 77%
CS(=O)(=O)N1CCCC(NC(=O)[C@H](CCC2CCCCC2)NC(=O)c2ccc(CNC(=O)c3cnc4ccccn34)cc2)C1 (some centres unmarked) — remaining binding (cell-free assay; competition with immobilised ligand; 0.1 µM): 93%
CCCS(=O)(=O)Nc1ccc(F)c(C(=O)c2c[nH]c3ncc(-c4ccc(Cl)cc4)cc23)c1F — inhibition (enzyme activity; inhibitor; 1 µM): < 10%
Cc1nc(N2CC[C@@H](O)C2)ncc1-c1cc(C(F)(F)F)cc2[nH]ncc12 — remaining binding (cell-free assay; competition with immobilised ligand; 1 µM): 100%
COc1cc(Nc2c(C#N)cnc3cc(OCCCN4CCN(C)CC4)c(OC)cc23)c(Cl)cc1Cl — remaining signal (cell-free assay; 0.5 µM): 69.4%
CCN(CC)CCNC(=O)c1c(C)[nH]c(/C=C2\C(=O)Nc3ccc(F)cc32)c1C — inhibition (enzyme activity; inhibitor; 0.3 µM): -8%
COc1cc2ncnc(Nc3ccc(Oc4ccccc4)cc3C)c2cc1OC — inhibition (enzyme activity; inhibitor; 1 µM): 2%
CO[C@@H](C)c1c(Nc2ccc([C@H](N(C)C(=O)C3CCS(=O)(=O)CC3)C(F)(F)F)cc2)cnc2cc(Cl)nn12 — remaining binding (cell-free assay; competition with immobilised ligand; 1 µM): 76%
O=C1Nc2ccc(Cl)cc2C1=Cc1cc(Cl)c(O)c(Cl)c1 — remaining signal (cell-free assay; 0.5 µM): 96.8%
FC(F)(F)Oc1cccc(-c2cnc3ccc(-c4ccncc4)nn23)c1 — activity vs control (enzyme activity; inhibitor; radiometric; 5 µM): 88%
CN([C@@H]1CCc2c(CC(=O)O)c3ccccc3n2C1)S(=O)(=O)c1ccc(F)cc1 — remaining binding (cell-free assay; competition with immobilised ligand; 1 µM): 100%
FC(F)c1nc2ccccc2n1-c1nc(N2CCOCC2)nc(N2CCOCC2)n1 — remaining activity (enzyme activity; inhibitor; 10 µM): 100%
Cc1ccc(Nc2nccc(N(C)c3ccc4c(C)n(C)nc4c3)n2)cc1S(N)(=O)=O — inhibition (enzyme activity; inhibitor; 0.3 µM): 1%
CC(C)CC(=O)N1CCc2nc(-c3ccc(Br)cc3)nc(N(C)Cc3ccccc3)c2C1 — remaining binding (cell-free assay; competition with immobilised ligand; 0.1 µM): 100%
CC(C)(O)[C@H]1CC[C@H](Nc2ccc3ncc(-c4cccc(C(F)(F)F)c4)n3n2)CC1 — remaining activity (enzyme activity; inhibitor; 1 µM): 93.4%
O=C(Nc1cnc(Oc2ccc(F)cc2)nc1)N1CCc2ncccc2[C@@H]1c1ccc(F)cc1 — remaining binding (cell-free assay; competition with immobilised ligand; 1 µM): 59%
O=C(Nc1cnn(-c2csc(C(=O)NC3COC3)c2)c1)Nc1ccccc1Cl — remaining activity (enzyme activity; inhibitor; 5 µM): 90.1%
